One may read the MIC as the lowest concentration found to suppress growth.

For eight molecules, MIC results are on record in ChEMBL document CHEMBL1152380, “The synthesis and biological evaluation of a novel series of C7 non-basic substituted fluoroquinolones as antibacterial agents” (2009).

What all share (assay type): functional
Experiment [1] deals with Streptococcus pneumoniae. The experiment is described as follows: Antibacterial activity against multidrug-resistant Streptococcus pneumoniae clinical isolates by microbroth dilution technique.
For the next experiment, the system named is Escherichia coli. The experiment is described as follows: Antibacterial activity against Escherichia coli ATCC 25922 by microbroth dilution technique. The method in brief: (§1)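 MIC, taken as the lowest drug concentration that prevents visible growth, determined by broth microdilution following the National Committee for Clinical and Laboratory Standards method. Strains were reference strains from the American Type Culture Collection or clinical isolates from the hospital culture collection.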
On the technique in general: Broth dilution looks for growth in wells or tubes with falling amounts of substance.

Experiment [2] concerns Staphylococcus aureus. The experiment is described as follows: Antibacterial activity against multidrug-resistant Staphylococcus aureus clinical isolates by microbroth dilution technique.
Experiment [3] concerns Pseudomonas aeruginosa. The experiment is described as follows: Antibacterial activity against multidrug-resistant Pseudomonas aeruginosa clinical isolates by microbroth dilution technique. As to conditions: Pseudomonas aeruginosa; read-out: MIC.
The subject of experiment [4] is Staphylococcus aureus. The experiment is described as follows: Antibacterial activity against Staphylococcus aureus ATCC 25923 by microbroth dilution technique. The method in brief: as §1
The subject of a further experiment is Enterococcus faecalis. The experiment is described as follows: Antibacterial activity against Enterococcus faecalis ATCC 29212 by microbroth dilution technique. A digest of the protocol: as §1
For experiment [5], the system named is Staphylococcus epidermidis. The experiment is described as follows: Antibacterial activity against Staphylococcus epidermidis ATCC 12228 by microbroth dilution technique. A digest of the protocol: as §1
For experiment [6], the system named is Streptococcus pneumoniae. The experiment is described as follows: Antibacterial activity against Streptococcus pneumoniae ATCC 49619 by microbroth dilution technique. A digest of the protocol:
(§2)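 Broth microdilution run to the National Committee for Clinical and Laboratory Standards method. MIC is taken as the lowest drug concentration that prevents visible bacterial growth. Strains were clinical isolates from a hospital culture collection or ATCC reference strains.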

For experiment [7], the system named is Pseudomonas aeruginosa. The experiment is described as follows: Antibacterial activity against Pseudomonas aeruginosa ATCC 27853 by microbroth dilution technique. A digest of the protocol: as §2
[8] abbreviates: Streptococcus pneumoniae, read-out: MIC.
Where [9] appears, read: Escherichia coli, ATCC 25922, read-out: MIC.
The mark [10] stands for this setting: Staphylococcus aureus, ATCC 25923, read-out: MIC.
Where [11] appears, read: Enterococcus faecalis, ATCC 29212, read-out: MIC.
Where [12] appears, read: Staphylococcus epidermidis, ATCC 12228, read-out: MIC.
Setting [13] is: Streptococcus pneumoniae, ATCC 49619, read-out: MIC.
Setting [14] is: Pseudomonas aeruginosa, ATCC 27853, read-out: MIC.

≈ marks a conversion by molar mass, not a printed value.

In the case of `COC(=O)[C@@H]1C[C@@H](n2cc(CO)nn2)CN1c1nc2c(cc1F)c(=O)c(C(=O)O)cn2C1CC1`, the MIC is 1 µg/mL (≈ 2.12 µM) in the experiment with Streptococcus pneumoniae [1] (setting [8]); 4 µg/mL (≈ 8.47 µM) with Escherichia coli (setting [9]); over 32 µg/mL against Staphylococcus aureus [2]; over 32 µg/mL in the experiment with Pseudomonas aeruginosa [3]; 4 µg/mL (≈ 8.47 µM) in the experiment on Staphylococcus aureus [4] (setting [10]); 0.5 µg/mL (≈ 1.06 µM) in the experiment on Enterococcus faecalis (setting [11]). Moreover, the MIC turned out to be 8 µg/mL (≈ 16.9 µM) in experiment [5] (setting [12]), 1 µg/mL (≈ 2.12 µM) with Streptococcus pneumoniae [6] (setting [13]) and 32 µg/mL (≈ 67.7 µM) with Pseudomonas aeruginosa [7] (setting [14]).

In the case of `O=C(O)c1cn(C2CC2)c2nc(N3C[C@@H](O)[C@H](O)C3)c(F)cc2c1=O`, the MIC in the experiment with Streptococcus pneumoniae [1] (setting [8]) is 2 µg/mL (≈ 5.73 µM); with Escherichia coli (setting [9]), 4 µg/mL (≈ 11.5 µM); against Staphylococcus aureus [2] it was over 32 µg/mL; in the experiment with Pseudomonas aeruginosa [3] it was 32 µg/mL (≈ 91.6 µM); with Staphylococcus aureus [4] (setting [10]) it was 4 µg/mL (≈ 11.5 µM); in the experiment with Enterococcus faecalis (setting [11]), 2 µg/mL (≈ 5.73 µM). For the same molecule, the MIC in [5] (setting [12]) was over 32 µg/mL; with Streptococcus pneumoniae [6] (setting [13]) it was 2 µg/mL (≈ 5.73 µM); in the experiment on Pseudomonas aeruginosa [7] (setting [14]) it was 32 µg/mL (≈ 91.6 µM).

Regarding `O=C(O)c1cn(C2CC2)c2nc(N3C[C@H](O)C[C@H]3CO)c(F)cc2c1=O`, the MIC is 8 µg/mL (≈ 22 µM) with Streptococcus pneumoniae [1] (setting [8]); 32 µg/mL (≈ 88.1 µM) in the experiment with Escherichia coli (setting [9]); over 32 µg/mL in the experiment on Staphylococcus aureus [2]; 32 µg/mL (≈ 88.1 µM) with Pseudomonas aeruginosa [3]; 16 µg/mL (≈ 44 µM) in the experiment on Staphylococcus aureus [4] (setting [10]); 4 µg/mL (≈ 11 µM) in the experiment with Enterococcus faecalis (setting [11]). Further, the MIC in experiment [5] (setting [12]) is over 32 µg/mL; in the experiment on Streptococcus pneumoniae [6] (setting [13]), 8 µg/mL (≈ 22 µM); in the experiment with Pseudomonas aeruginosa [7] (setting [14]), 32 µg/mL (≈ 88.1 µM).

As for `O=C(O)c1cn(C2CC2)c2nc(N3CC4CC3C[S+]4[O-])c(F)cc2c1=O` (stereo in doubt; 6.26), the MIC with Streptococcus pneumoniae [1] was found to be 0.125 µg/mL (≈ 0.331 µM); against Escherichia coli, 0.5 µg/mL (≈ 1.32 µM); with Pseudomonas aeruginosa [3] it was 32 µg/mL (≈ 84.8 µM); against Staphylococcus aureus [4], 1 µg/mL (≈ 2.65 µM); in the experiment on Enterococcus faecalis, 0.25 µg/mL (≈ 0.662 µM); in experiment [5] it was 1 µg/mL (≈ 2.65 µM). The MIC in the experiment with Streptococcus pneumoniae [6] was found to be 0.125 µg/mL (≈ 0.331 µM); against Pseudomonas aeruginosa [7], 16 µg/mL (≈ 42.4 µM).

Take `O=C(O)c1cn(C2CC2)c2nc(N3CCC[C@H]3Cn3cc(-c4ccccc4)nn3)c(F)cc2c1=O`: the MIC in the experiment with Escherichia coli (setting [9]) is over 32 µg/mL; with Staphylococcus aureus [4] (setting [10]), 1 µg/mL (≈ 2.11 µM); in the experiment on Enterococcus faecalis (setting [11]), 4 µg/mL (≈ 8.43 µM); in [5] (setting [12]) it was over 32 µg/mL; in the experiment with Pseudomonas aeruginosa [7] (setting [14]) it was over 32 µg/mL.

For the molecule `COC(=O)[C@@H]1C[C@@H](n2cc(Cc3ccccc3)nn2)CN1c1nc2c(cc1F)c(=O)c(C(=O)O)cn2C1CC1`, the MIC in the experiment with Streptococcus pneumoniae [1] (setting [8]) was 8 µg/mL (≈ 15 µM); with Escherichia coli (setting [9]) it was 32 µg/mL (≈ 60.1 µM); in the experiment with Staphylococcus aureus [2], over 32 µg/mL; in the experiment with Pseudomonas aeruginosa [3], 32 µg/mL (≈ 60.1 µM); with Staphylococcus aureus [4] (setting [10]) it was over 32 µg/mL; in the experiment with Enterococcus faecalis (setting [11]) it was 16 µg/mL (≈ 30 µM). In addition, the MIC in experiment [5] (setting [12]) is over 32 µg/mL; with Streptococcus pneumoniae [6] (setting [13]), 4 µg/mL (≈ 7.51 µM); in the experiment with Pseudomonas aeruginosa [7] (setting [14]), 32 µg/mL (≈ 60.1 µM).

Take `O=C(O)c1cn(C2CC2)c2nc(N3CCC[C@H]3CO)c(F)cc2c1=O`: the minimal inhibitory concentration (MIC) in the experiment on Streptococcus pneumoniae [1] (setting [8]) is 0.5 µg/mL (≈ 1.44 µM); with Escherichia coli (setting [9]) it was 2 µg/mL (≈ 5.76 µM); with Staphylococcus aureus [2] it was over 32 µg/mL; in the experiment with Pseudomonas aeruginosa [3] it was 32 µg/mL (≈ 92.1 µM); with Staphylococcus aureus [4] (setting [10]), 0.5 µg/mL (≈ 1.44 µM); with Enterococcus faecalis (setting [11]), 0.5 µg/mL (≈ 1.44 µM). Besides, the MIC was determined as 8 µg/mL (≈ 23 µM) in experiment [5] (setting [12]), 0.5 µg/mL (≈ 1.44 µM) in the experiment with Streptococcus pneumoniae [6] (setting [13]) and 32 µg/mL (≈ 92.1 µM) in the experiment with Pseudomonas aeruginosa [7] (setting [14]).

Consider `COC(=O)[C@@H]1C[C@@H](O)CN1c1nc2c(cc1F)c(=O)c(C(=O)O)cn2C1CC1`, for which the MIC is 0.5 µg/mL (≈ 1.28 µM) with Streptococcus pneumoniae [1] (setting [8]); 8 µg/mL (≈ 20.4 µM) in the experiment with Escherichia coli (setting [9]); over 32 µg/mL in the experiment on Staphylococcus aureus [2]; 32 µg/mL (≈ 81.8 µM) in the experiment with Pseudomonas aeruginosa [3]; 2 µg/mL (≈ 5.11 µM) in the experiment on Staphylococcus aureus [4] (setting [10]); 1 µg/mL (≈ 2.56 µM) with Enterococcus faecalis (setting [11]). The MIC in experiment [5] (setting [12]) amounted to 16 µg/mL (≈ 40.9 µM); in the experiment on Streptococcus pneumoniae [6] (setting [13]) it was 0.5 µg/mL (≈ 1.28 µM); in the experiment on Pseudomonas aeruginosa [7] (setting [14]) it was 32 µg/mL (≈ 81.8 µM).
